# Results as given in ChEMBL document CHEMBL1153469, “Antimicrobial and immunomodulatory properties of prenylated xanthones from twigs of Garcinia staudtii” (Bioorg Med Chem, 2009).
# Tests used:
# Neutrophil [1] = test: Immunomodulatory activity in polymorphoneutrophils assessed as suppression of phagocytosis activity 30 mins by luminol-enhanced chemiluminescence assay; type: functional, cell-based
# In short: (§1)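 Luminol-enhanced chemiluminescence was run on neutrophils (1 × 10^7) or monocytes (1 × 10^6) in HBSS with Ca/Mg. Cells were preincubated 30 min with compound (3.1–50 µg/mL), then zymosan (20 mg/mL stock) and luminol (7 × 10^-5 M stock) were added, to 0.2 mL final. HBSS alone served as control. Fifty luminometer scans were taken at 30 s intervals, with readings expressed relative to untreated control.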
# [2] = Immunomodulatory activity in MNC assessed as suppression of phagocytosis activity after 30 mins by luminol-enhanced chemiluminescence assay; type: functional; in short: as §1
# [3] = Cytotoxicity against MDBK cells at 50 ug/mL after 72 hrs by MTT assay; type: cell-based, Bos taurus; conditions: cattle
# In short: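 MDBK adherent cells at 2 × 10^5 cells/mL were exposed to serial compound dilutions (0.195–50 µg/mL), with viability examined after 72 h. MTT (2 mg/mL) was added for 2–3 h at 37 °C. Cells were washed with PBS and the formazan dissolved in DMSO, with 15 min agitation at 37 °C. Absorbance was read at 540 nm, and viability was taken as the OD ratio to control.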
# [4] = Cytotoxicity against MNC at 3.1 to 50 ug/mL
# [5] = Cytotoxicity against polymorphoneutrophils at 3.1 to 50 ug/mL; type: cell-based; conditions: neutrophil
# PBMC [6] = test: Immunomodulatory activity in human PBMC assessed as phytohemagglutinin-stimulated IL2 release at 0.5 to 16 ug/mL after 18 hrs by ELISA; type: functional
# In short: (§2)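 Donor PBMCs were Ficoll-isolated and cultured in RPMI-1640 with 10% AB human serum, at 10^5 cells/well, with or without PHA 1.25 µg/mL. Compounds were tested at 16, 4, 1 and 0.5 µg/mL for 18 h at 37 °C in 5% CO2. Supernatants were cleared by 1000g centrifugation at 4 °C. IL-2, IL-4 and IFN-γ were measured by ELISA kit.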
# PBMC [7] = test: Immunomodulatory activity in human PBMC assessed as phytohemagglutinin-stimulated IL4 release at 0.5 to 16 ug/mL after 18 hrs by ELISA; type: functional; in short: as §2
# PBMC [8] = test: Immunomodulatory activity in human PBMC assessed as phytohemagglutinin-stimulated IFN-gamma release at 0.5 to 16 ug/mL after 18 hrs by ELISA; type: functional; in short: as §2
# Neutrophil [9] = test: Immunomodulatory activity in polymorphoneutrophils assessed as inhibition of fMLP-induced cellular chemotaxis at 2.5 to 25 ug/mL after 1 hr using hematoxylin staining by light microscopy; type: functional
# In short: (§3)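 PMN chemotaxis was measured in a modified Boyden chamber. fMLP (10^-8 M) was placed in the lower well, separated by a cellulose filter (2 µm pores). 5 × 10^4 cells in HBSS with Ca/Mg went in the upper well, with compounds at 2.5, 5 or 25 µg/mL, in duplicate. The DMSO:HBSS (1:1) buffer served as control. After 60 min at 37 °C in CO2, cells in the filter were hematoxylin-stained and migration distance was measured in five random fields.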
# Neutrophil [10] = test: Immunomodulatory activity in polymorphoneutrophils assessed as inhibition of fMLP-induced cellular chemotaxis at 25 ug/mL after 1 hr using hematoxylin staining by light microscopy; type: functional; in short: as §3
# Neutrophil [11] = test: Immunomodulatory activity in polymorphoneutrophils assessed as inhibition of fMLP-induced cellular chemotaxis at 2.5 ug/mL pre-incubated 1 hr before fMLP challenge measured after 1 hr using hematoxylin staining by light microscopy; type: functional; in short: as §3
# Neutrophil [12] = test: Immunomodulatory activity in polymorphoneutrophils assessed as inhibition of fMLP-induced cellular chemotaxis at 5 ug/mL pre-incubated 1 hr before fMLP challenge measured after 1 hr using hematoxylin staining by light microscopy; type: functional; in short: as §3
# PBMC [13] = test: Immunomodulatory activity in human PBMC assessed as inhibition of phytohemagglutinin-stimulated IL2 release after 18 hrs by ELISA; type: functional, cell-based; in short: as §2
# PBMC [14] = test: Immunomodulatory activity in human PBMC assessed as inhibition of phytohemagglutinin-stimulated IL4 release after 18 hrs by ELISA; type: functional, cell-based; in short: as §2
# PBMC [15] = test: Immunomodulatory activity in human PBMC assessed as inhibition of phytohemagglutinin-stimulated IFN-gamma release after 18 hrs by ELISA; type: functional, cell-based; in short: as §2
# PBMC [16] = test: cells; conditions: Homo sapiens
# PBMC [17] = test: Immunomodulatory activity in human PBMC assessed as inhibition of phytohemagglutinin-induced T-cell proliferation at 12.5 ug/mL after 72 hrs by [3H]thymidine incorporation assay; type: functional
# In short: (§4)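 PBMCs were isolated from heparinized venous blood of a healthy adult donor by Ficoll–Hypaque gradient. Cells at 5 × 10^5 cells/mL were stimulated with PHA 5 µg/mL, with compounds at 3.1–100 µg/mL final, in triplicate. Incubation was 72 h at 37 °C in 5% CO2, then a 0.5 µCi/well [3H]thymidine pulse for 18 h further. Incorporation was counted by liquid scintillation as mean CPM.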
# PBMC [18] = test: Immunomodulatory activity in human PBMC assessed as inhibition of phytohemagglutinin-stimulated IL2 release at 0.5 ug/mL after 18 hrs by ELISA; type: functional; in short: as §2
# PBMC [19] = test: Immunomodulatory activity in human PBMC assessed as inhibition of phytohemagglutinin-stimulated IFN-gamma release at 0.5 ug/mL after 18 hrs by ELISA; type: functional; in short: as §2
# PBMC [20] = test: Immunomodulatory activity in human PBMC assessed as inhibition of phytohemagglutinin-stimulated IL4 release at 1 ug/mL after 18 hrs; type: functional; in short: as §2
# [21] = Immunomodulatory activity in MNC assessed as suppression of phagocytosis activity at 3.1 ug/mL after 30 mins by luminol-enhanced chemiluminescence assay
# Neutrophil [22] = test: Immunomodulatory activity in polymorphoneutrophils assessed as suppression of phagocytosis activity at 3.1 ug/mL after 30 mins by luminol-enhanced chemiluminescence assay
# [23] = Immunomodulatory activity in MNC assessed as inhibition of reactive oxygen species release at 25 ug/mL after 30 mins by luminol-enhanced chemiluminescence assay; type: functional; set-up: scale not given: the % may be the effect or the level left; in short: as §1
# [24] = Immunomodulatory activity in MNC assessed as stimulation of reactive oxygen species release at 3.1 ug/mL after 30 mins by luminol-enhanced chemiluminescence assay; type: functional; in short: as §1
# [25] = Immunomodulatory activity in MNC assessed as inhibition of reactive oxygen species release at 50 ug/mL after 30 mins by luminol-enhanced chemiluminescence assay; type: functional; set-up: scale not given: the % may be the effect or the level left; in short: as §1
# PBMC [26] = test: Immunomodulatory activity in human PBMC assessed as inhibition of phytohemagglutinin-induced T-cell proliferation at 3.1 ug/mL after 72 hrs by [3H]thymidine incorporation assay; type: functional; in short: as §4
# PBMC [27] = test: Immunomodulatory activity in human PBMC assessed as inhibition of phytohemagglutinin-induced T-cell proliferation at 6.125 ug/mL after 72 hrs by [3H]thymidine incorporation assay; type: functional; in short: as §4
Compound,Activity (Neutrophil [1]),Activity [2],Activity [3],Activity [4],Activity [5],Activity (PBMC [6]) [pg/mL],Activity (PBMC [7]) [pg/mL],Activity (PBMC [8]) [pg/mL],inhibition (INH) (Neutrophil [9]) [%],inhibition (PBMC [13]),inhibition (PBMC [14]),inhibition (PBMC [15]),IC50 (PBMC [16]) [µg/mL],inhibition at 12.5 µg/mL (PBMC [17]) [%],other results
CC(C)=CCc1c2c(c3oc4c(O)cc(O)cc4c(=O)c3c1O)C=CC(C)(C)O2 [STAUDTIIXANTHONE C],Dose-dependent effect,Dose-dependent effect,Non-toxic,Non-toxic,Non-toxic,528.5,120.5,4033.7,27,Dose-dependent effect,Dose-dependent effect,Dose-dependent effect,12.7,–,inhibition at 25 µg/mL (Neutrophil [10]): 46%; inhibition at 2.5 µg/mL (Neutrophil [11]): 36.4%; inhibition at 5 µg/mL (Neutrophil [12]): 42.2%
CC(C)=CCc1c(O)c(CC=C(C)C)c2oc3c(O)cc(O)cc3c(=O)c2c1O [STAUDTIIXANTHONE A],Dose-dependent effect,Dose-dependent effect,Non-toxic,Non-toxic,Non-toxic,528.5,120.5,4033.7,27,Dose-dependent effect,Dose-dependent effect,Dose-dependent effect,6.2,94.3,inhibition at 0.5 µg/mL (PBMC [18]): 68.2%; inhibition at 0.5 µg/mL (PBMC [19]): 62.5%; inhibition at 1 µg/mL (PBMC [20]): 88.1%; Activity [21]: 73%; Activity (Neutrophil [22]): 73%
COc1cc2oc3c4c(cc(O)c3c(=O)c2c2c1OC(C)(C)CC2)OC(C)(C)CC4 [STAUDTIIXANTHONE D],Dose-dependent effect,Dose-dependent effect,Non-toxic,Non-toxic,Non-toxic,528.5,120.5,4033.7,27,–,–,–,3.7,–,Activity [23]: 59%; Activity [24]: 24%; Activity [25]: 70%; inhibition at 3.1 µg/mL (PBMC [26]): 44.9%; inhibition at 6.125 µg/mL (PBMC [27]): 70.4%
CC(C)=CCc1c2c(c(O)c3c(=O)c4cc(O)cc(O)c4oc13)C=CC(C)(C)O2 [STAUDTIIXANTHONE B],Dose-dependent effect,Dose-dependent effect,Non-toxic,Non-toxic,Non-toxic,528.5,120.5,4033.7,27,Dose-dependent effect,Dose-dependent effect,Dose-dependent effect,6.4,97.1,–
